According to ChEMBL document CHEMBL2203146, “Search for anticonvulsant and analgesic active derivatives of dihydrofuran-2(3H)-one” (Bioorg Med Chem, 2012):
Active and inactive are the calls of the source.

Legend:
Mus musculus [1] = test: Anesthetic activity in […] assessed as latency in response to thermal stimuli administered as 2% solution, sc measured after 15 mins by modified tail immersion test; type: functional, albino CF1
Mus musculus [2] = test: Anesthetic activity in albino CF1 mouse assessed as latency in response to thermal stimuli administered as 1% solution, sc measured after 15 mins by modified tail immersion test; type: functional
Method in brief: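 Male Albino Swiss (CD-1) mice, 6-8 per group, tested at 1% and 2% compound concentration. Tail distal 3 cm immersed in water at 50 ± 0.5 °C 15 min after treatment. Tail-withdrawal latency recorded with a 20 s cutoff. Value is % difference in latency vs vehicle-treated mice. Mean ± SEM, Student's t-test.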

Mus musculus [3] = test: […] activity in ip dosed albino CF1 mouse assessed as inhibition of phenylbenzoquinone-induced writhing administered after 30 mins prior challenge; type: functional
Method in brief: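 Male Albino Swiss (CD-1) mice, 6-8 per dose. Compound given ip in 0.5% methylcellulose. 30 min later, 0.25 ml of 0.02% phenylbenzoquinone injected. After 5 min, writhes counted over 10 min. % effect = (vehicle mean − drug mean)/vehicle mean × 100. ED50 derived; Student's t-test.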

Mus musculus [4] = test: Analgesic activity in albino CF1 mouse assessed as inhibition of heat-induced paw licking or jumping behaviour administered after 30 mins prior heat challenge by hot plate method; type: functional
Mus musculus [5] = test: Anticonvulsant activity in albino CF1 mouse assessed as protection against subcutaneous metrazol-induced seizures at 30 to 300 mg/kg, ip after 0.5 to 4 hrs; type: functional, organism-based
Method in brief: (§1)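 CF No. 1 male mice dosed ip at 30, 100 or 300 mg/kg (saline or 0.5% methylcellulose), then given pentetrazole 85 mg/kg sc as 0.5% solution in posterior midline. Watched 30 min. Protection means no threshold seizure (single clonic spasm episode of at least 5 s). Expressed as protected/tested.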

Mus musculus [6] = test: Neurotoxicity in albino CF1 mouse assessed as minimal motor impairment at 300 mg/kg, ip after 4 hrs by rotorod test; type: toxicity, organism-based; parameters: dose 300 mg/kg, route intraperitoneal; conditions: in vivo
Method in brief: (§2)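 Rotarod in male CF No. 1 mice after ip dosing (30, 100, 300 mg/kg; saline or 0.5% methylcellulose) at 15–240 min. Knurled plastic rod, 1-inch diameter, 6 rpm. Toxicity means failing to stay on for 1 min on three successive attempts. Recorded as toxic/tested.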

Mus musculus [7] = test: Neurotoxicity in albino CF1 mouse assessed as minimal motor impairment at 300 mg/kg, ip after 0.5 hr by rotorod test; type: toxicity, organism-based; parameters: dose 300 mg/kg, route intraperitoneal; conditions: in vivo; method in brief: as §2
Mus musculus [8] = test: Neurotoxicity in albino CF1 mouse assessed as minimal motor impairment at 100 mg/kg, ip after 4 hrs by rotorod test; type: toxicity, organism-based; parameters: dose 100 mg/kg, route intraperitoneal; conditions: in vivo; method in brief: as §2
Mus musculus [9] = test: Neurotoxicity in albino CF1 mouse assessed as minimal motor impairment at 100 mg/kg, ip after 1 hr by rotorod test; type: toxicity, organism-based; parameters: dose 100 mg/kg, route intraperitoneal; conditions: in vivo; method in brief: as §2
Mus musculus [10] = test: Neurotoxicity in albino CF1 mouse assessed as minimal motor impairment at 100 mg/kg, ip after 0.5 hr by rotorod test; type: toxicity, organism-based; parameters: dose 100 mg/kg, route intraperitoneal; conditions: in vivo; method in brief: as §2
Mus musculus [11] = test: Neurotoxicity in albino CF1 mouse assessed as minimal motor impairment at 100 mg/kg, ip after 0.25 hr by rotorod test; type: toxicity, organism-based; parameters: dose 100 mg/kg, route intraperitoneal; conditions: in vivo; method in brief: as §2
Mus musculus [12] = test: Anticonvulsant activity in albino CF1 mouse assessed as protection against maximal electroshock-induced seizures at 300 mg/kg, ip after 4 hrs; type: functional, organism-based; parameters: dose 300 mg/kg
Method in brief: (§3)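 Male albino CF No. 1 mice (18–25 g) dosed ip at 30, 100 and 300 mg/kg in saline or 0.5% methylcellulose, tested 15, 30, 60 and 240 min after dosing. Maximal electroshock seizures elicited with 60-cycle alternating current. Scored as animals protected/animals tested, small qualitative groups.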

Mus musculus [13] = test: Anticonvulsant activity in albino CF1 mouse assessed as protection against maximal electroshock-induced seizures at 300 mg/kg, ip after 0.5 hr; type: functional, organism-based; parameters: dose 300 mg/kg; method in brief: as §3
Mus musculus [14] = test: Anticonvulsant activity in albino CF1 mouse assessed as protection against maximal electroshock-induced seizures at 100 mg/kg, ip after 4 hrs; type: functional, organism-based; parameters: dose 100 mg/kg; method in brief: as §3
Mus musculus [15] = test: Anticonvulsant activity in albino CF1 mouse assessed as protection against maximal electroshock-induced seizures at 100 mg/kg, ip after 1 hr; type: functional, organism-based; parameters: dose 100 mg/kg; method in brief: as §3
Mus musculus [16] = test: Anticonvulsant activity in albino CF1 mouse assessed as protection against maximal electroshock-induced seizures at 100 mg/kg, ip after 0.5 hr; type: functional, organism-based; parameters: dose 100 mg/kg; method in brief: as §3
Mus musculus [17] = test: Anticonvulsant activity in albino CF1 mouse assessed as protection against maximal electroshock-induced seizures at 100 mg/kg, ip after 0.25 hr; type: functional, organism-based; parameters: dose 100 mg/kg; method in brief: as §3
Rattus norvegicus [18] = test: Anticonvulsant activity in po dosed Sprague-Dawley rat assessed as protection against maximal electroshock-induced seizures measured after 0.25 to 4 hrs; type: functional
Method in brief: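 Male Sprague-Dawley rats, 100–150 g, dosed orally at 30 mg/kg. Maximal electroshock (60-cycle alternating current) applied at time points after dosing. Scored as animals protected/animals tested.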

Rattus norvegicus [19] = test: Neurotoxicity in Sprague-Dawley rat assessed as minimal motor impairment at 30 mg/kg, po after 4 hrs by rotorod test; type: toxicity, organism-based; parameters: dose 30 mg/kg, route oral; conditions: in vivo
Rattus norvegicus [20] = test: Neurotoxicity in Sprague-Dawley rat assessed as […] at 30 mg/kg, po after 2 hrs […]; type: toxicity, organism-based; parameters: dose 30 mg/kg, route oral; conditions: in vivo
Rattus norvegicus [21] = test: Neurotoxicity in Sprague-Dawley rat assessed as […] at 30 mg/kg, po after 1 hr […]; type: toxicity, organism-based; parameters: dose 30 mg/kg, route oral; conditions: in vivo
Rattus norvegicus [22] = test: Neurotoxicity in Sprague-Dawley rat assessed as minimal motor impairment at 30 mg/kg, po after 0.5 hr by rotorod test; type: toxicity, organism-based; parameters: dose 30 mg/kg, route oral; conditions: in vivo
Rattus norvegicus [23] = test: Neurotoxicity in Sprague-Dawley rat assessed as […] at 30 mg/kg, po after 0.25 hr […]; type: toxicity, organism-based; parameters: dose 30 mg/kg, route oral; conditions: in vivo
Rattus norvegicus [24] = test: Anticonvulsant activity in Sprague-Dawley rat assessed as protection against maximal electroshock-induced seizures at 30 mg/kg, po after 4 hrs; type: functional, organism-based; parameters: dose 30 mg/kg
Method in brief: (§4)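 Male Sprague-Dawley rats (100–150 g), compound given orally at 30 mg/kg, dissolved in saline or suspended in 0.5% methylcellulose. Maximal electroshock seizures elicited with 60-cycle alternating current. Result recorded as number protected/number tested at each time point.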

Rattus norvegicus [25] = test: Anticonvulsant activity in Sprague-Dawley rat assessed as protection against maximal electroshock-induced seizures at 30 mg/kg, po after 2 hrs; type: functional, organism-based; parameters: dose 30 mg/kg; method in brief: as §4
Rattus norvegicus [26] = test: Anticonvulsant activity in Sprague-Dawley rat assessed as protection against maximal electroshock-induced seizures at 30 mg/kg, po after 1 hr; type: functional, organism-based; parameters: dose 30 mg/kg; method in brief: as §4
Rattus norvegicus [27] = test: Anticonvulsant activity in Sprague-Dawley rat assessed as protection against maximal electroshock-induced seizures at 30 mg/kg, po after 0.5 hr; type: functional, organism-based; parameters: dose 30 mg/kg; method in brief: as §4
Rattus norvegicus [28] = test: Anticonvulsant activity in Sprague-Dawley rat assessed as protection against maximal electroshock-induced seizures at 30 mg/kg, po after 0.25 hr; type: functional, organism-based; parameters: dose 30 mg/kg; method in brief: as §4
Mus musculus [29] = test: Neurotoxicity in albino CF1 mouse assessed as minimal motor impairment at 30 mg/kg, ip after 4 hrs by rotorod test; type: toxicity, organism-based; parameters: dose 30 mg/kg, route intraperitoneal; conditions: in vivo; method in brief: as §2
Mus musculus [30] = test: Neurotoxicity in albino CF1 mouse assessed as minimal motor impairment at 30 mg/kg, ip after 0.5 hr by rotorod test; type: toxicity, organism-based; parameters: dose 30 mg/kg, route intraperitoneal; conditions: in vivo
Method in brief: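 Male albino CF No. 1 mice, compound ip in saline or 0.5% methylcellulose. Rotarod: 1-inch knurled rod at 6 rpm. Toxicity is failure to stay on the rod for 1 min on three successive attempts. Expressed as toxic/tested.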

Mus musculus [31] = test: Anticonvulsant activity in albino CF1 mouse assessed as protection against maximal electroshock-induced seizures at 30 mg/kg, ip after 0.5 hr; type: functional, organism-based; parameters: dose 30 mg/kg
Method in brief: (§5)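 Male albino CF No. 1 mice, 18–25 g. Compound in saline or 0.5% methylcellulose, ip. Seizures elicited by 60-cycle alternating current maximal electroshock. Result expressed as animals protected/animals tested.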

Mus musculus [32] = test: Anticonvulsant activity in albino CF1 mouse assessed as protection against maximal electroshock-induced seizures at 30 mg/kg, ip after 4 hrs; type: functional, organism-based; parameters: dose 30 mg/kg; method in brief: as §5
Mus musculus [33] = test: Toxicity in albino CF1 mouse assessed as proconvulsant activity at 30 to 300 mg/kg, ip after 0.5 to 4 hrs; type: organism-based; parameters: route intraperitoneal; conditions: in vivo; method in brief: as §1

| Compound | Activity (Mus musculus [1]) | Activity (Mus musculus [2]) | ED50 (Mus musculus [3]) | ED50 (Mus musculus [4]) | Activity (Mus musculus [5]) | Activity (Mus musculus [6]) | Activity (Mus musculus [7]) | Activity (Mus musculus [8]) | Activity (Mus musculus [9]) | Activity (Mus musculus [10]) | Activity (Mus musculus [11]) | Activity (Mus musculus [12]) | Activity (Mus musculus [13]) | Activity (Mus musculus [14]) | Activity (Mus musculus [15]) | Activity (Mus musculus [16]) | Activity (Mus musculus [17]) | also measured |
| --- | --- | --- | --- | --- | --- | --- | --- | --- | --- | --- | --- | --- | --- | --- | --- | --- | --- | --- |
| O=C1OCCC1N1CCN(c2ccccc2)CC1 (racemic) | 146% | 102% | 2.4 mg/kg | 4 mg/kg | inactive | Non-toxic | Toxic | Non-toxic | Non-toxic | Toxic | Non-toxic | inactive | Active | inactive | inactive | inactive | inactive |  |
| O=C1OCCC1N1CCN(c2cccc(C(F)(F)F)c2)CC1 (racemic) | 149% | 81% | 0.8 mg/kg | 1.3 mg/kg | inactive | Non-toxic | Toxic | Non-toxic |  | Non-toxic |  | inactive | Active | Active |  | inactive |  | ED50 (Rattus norvegicus [18]): 112 mg/kg; Activity (Rattus norvegicus [19]): Non-toxic; Activity (Rattus norvegicus [20]): Non-toxic; Activity (Rattus norvegicus [21]): Non-toxic; Activity (Rattus norvegicus [22]): Toxic; Activity (Rattus norvegicus [23]): Non-toxic; Activity (Rattus norvegicus [24]): Active; Activity (Rattus norvegicus [25]): Active; Activity (Rattus norvegicus [26]): inactive; Activity (Rattus norvegicus [27]): inactive; Activity (Rattus norvegicus [28]): inactive |
| COc1ccc(Cl)cc1N1CCN(C2CCOC2=O)CC1 (racemic) | 29% | 12% | 19 mg/kg | 28.1 mg/kg | inactive | Toxic | Toxic | Toxic | Toxic | Toxic | Non-toxic | inactive | Active | inactive | inactive | inactive | inactive | Activity (Mus musculus [29]): Non-toxic; Activity (Mus musculus [30]): Toxic; Activity (Mus musculus [31]): inactive; Activity (Mus musculus [32]): inactive |
| O=C1OCCC1N1CCc2ccccc2C1 (racemic) |  |  | 3.7 mg/kg | 32.4 mg/kg | inactive | Non-toxic | Non-toxic | Non-toxic |  | Non-toxic |  | inactive | inactive | inactive |  | inactive |  | Activity (Mus musculus [33]): Toxic |
